CHO parental Ca: counter-screen: ATP calcium response change in parental CHO cells; parental CHO-K1, ATP-induced calcium, Fluo-8 fluorescence; inhibition, % at 5.6 µM; 0.63% of 330,000 active; AID 463079;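 active = inhibition above that plate's mean sample inhibition plus 3 SD, cut at about 26% in these data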;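 also: 0% = ATP-challenged DMSO wells and 100% = DMSO wells without ATP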
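Test system: untransfected parental CHO cell line; also added: ATP stimulus; dosing: 5.6 µM, single dose; signal: calcium-sensitive Fluo-8 fluorescence; measure: percent inhibition of ATP-evoked calcium rise, normalized to controls; benchmarks: low control ATP plus DMSO, high control DMSO only; replication: one well per compound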
PGE2 EP2 inh: inhibitors of human EP2 prostaglandin E2 receptor. P43116. C6 glioma cells expressing human EP2, cAMP TR-FRET; cells stimulated with saturating PGE2. inhibition, % at 25 µM. 0.52% of 260,000 active. AID 1422;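 active = percent inhibition above 40 after rounding to a whole number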;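 also: rat C6 glioma host cells with rolipram phosphodiesterase inhibitor present; the protocol text gives 20 µM as final concentration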
Target sequence (P43116 whole entry, looked up): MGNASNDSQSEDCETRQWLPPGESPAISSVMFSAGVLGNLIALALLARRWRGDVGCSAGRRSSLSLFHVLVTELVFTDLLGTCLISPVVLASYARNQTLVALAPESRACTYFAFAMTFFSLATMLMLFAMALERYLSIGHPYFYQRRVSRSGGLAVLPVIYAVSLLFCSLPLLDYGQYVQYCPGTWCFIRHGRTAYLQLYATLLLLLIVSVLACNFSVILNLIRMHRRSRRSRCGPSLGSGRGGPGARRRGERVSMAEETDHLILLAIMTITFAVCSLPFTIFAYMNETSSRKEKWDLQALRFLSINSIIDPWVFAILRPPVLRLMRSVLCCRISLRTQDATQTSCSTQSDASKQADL
GPR7 antagonist: human neuropeptides B/W receptor 1 antagonism | P48145 | GPR7-expressing cells, fluorescence antagonist assay | inhibition, % at 4.4 µM | 1.1% of 290,000 active | AID 1861; in the data active = inhibition above about 16%, passing the limit was not always enough;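 also: cells stimulated with the agonist NPW; 0% = agonist with vehicle and 100% = vehicle without agonist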
Target sequence (P48145 whole entry, looked up): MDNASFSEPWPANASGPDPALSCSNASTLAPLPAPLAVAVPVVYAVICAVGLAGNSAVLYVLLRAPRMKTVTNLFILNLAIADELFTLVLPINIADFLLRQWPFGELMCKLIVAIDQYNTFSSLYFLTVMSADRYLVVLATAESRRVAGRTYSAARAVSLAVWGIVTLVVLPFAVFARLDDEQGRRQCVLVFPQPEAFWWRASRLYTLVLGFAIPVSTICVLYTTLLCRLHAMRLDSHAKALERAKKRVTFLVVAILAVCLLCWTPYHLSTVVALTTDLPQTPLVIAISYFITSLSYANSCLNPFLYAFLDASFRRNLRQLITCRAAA
OX1R antag-1: antagonists of human orexin 1 receptor (OX1R) | AID 485270 | inhibition, % at 6.6 µM | OX1R-expressing cells, FRET antagonist read-out | 1.8% of 330,000 active; in the data active = inhibition mostly above about 38%, no sharp cut-off; inactive = mostly below about 40%;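 also: 0% = agonist challenge alone and 100% = reference antagonist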
OX1R antag-2: blocks the human orexin 1 receptor | O43613 | CHO/OX1R cells, Fluo-8 calcium fluorescence, orexin A | inhibition, % at 5 µM | 0.43% of 330,000 active | AID 434989;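 active = inhibition above its plate's threshold, mean inhibition of all tested compounds on the plate plus 3 SD, cut at about 37% in these data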;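 also: 0% = orexin A challenge wells and 100% = SB-334867-A antagonist wells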
EP2 modulator: modulates human prostaglandin E2 receptor EP2 signaling. P43116. EP2-expressing cells, cAMP HTRF FRET, PGE2 co-stimulation. induction, % at 25 µM. 0.83% of 260,000 active. AID 940;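 active = compounds whose cAMP rise, as percent of the full-agonist control response, exceeds 60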;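 also: rat C6 glioma line stably carrying human EP2 under a CMV promoter; the protocol text gives 20 µM as final concentration; 100% = response of wells given 1 µM PGE2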
OX1R HTRF confirm: OX1R (human) antagonism, HTRF confirmed. shares compounds with OX1R antag-1. OX1R-expressing cells, HTRF antagonist assay. inhibition, % at 6.6 µM. 49% of 1,800 active. AID 492964; in the data active = inhibition above about 55%;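 also: CHO cells expressing OX1R stimulated with orexin A at about EC80; 0% = agonist challenge alone and 100% = reference antagonist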
CHO-K1 HTRF cnt: signal in parental CHO-K1 cells, OX1R antagonist counter-screen. inhibition, % at 6.6 µM. 48% of 1,800 active. AID 493232. shares compounds with OX1R antag-1. HTRF counterscreen; in the data active = inhibition above about 17%;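 also: 0% = agonist challenge with vehicle and 100% = vehicle alone without agonist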
* = called active by the depositor; x = no result shown. In the library only some 3.7% were active in any assay of this set; here they are far more common.

SMILES | CHO parental Ca | PGE2 EP2 inh | GPR7 antagonist | OX1R antag-1 | OX1R antag-2 | EP2 modulator | OX1R HTRF confirm | CHO-K1 HTRF cnt
CCOc1ccc(OCC(=O)c2c(O)c3ccccc3oc2=O)cc1 | 5 | 7 | 6 | 79* | -8 | 20 | 16 | -11
NC(=O)CNC(=O)[C@@H]1CC2(CC(c3cccc([N+](=O)[O-])c3)=NO2)CN1C(=O)c1ccccc1 (stereo partly specified) | -6 | 10 | 1 | 44 | -7 | 8 | x | x
Cc1ccc(-c2nc(NCC3CCCO3)sc2C)cc1 (stereo unspecified) | -29 | 7 | -6 | 22 | -27 | -12 | x | x
O=C(Nc1cnc2ccccc2c1)c1cccnc1 | -1 | 3 | 6 | 13 | -13 | -22 | x | x
O=C(OCc1nc2ccccc2[n+]([O-])c1C(=O)c1ccccc1)c1ccco1 | -26 | 6 | -19 | 27 | -35 | -6 | x | x
CCCC(=O)OCCNc1cc(SCCC(=O)OC)c2nonc2c1[N+](=O)[O-] | -20 | 6 | -3 | 120* | -10 | 1 | 64* | 79*
COc1cc2c(cc1OC)-c1cc3ccc4c(c3c[n+]1CC2)OCO4 | -6 | 37 | 2 | 79* | 0 | -13 | 54 | 75*
COc1cccc(C(=O)/C(C#N)=N/Nc2cccc(-c3ccnc(C)n3)c2)c1 | -2 | 4 | -9 | 77* | -13 | -25 | 50 | 18*
N#Cc1nc(Cc2ccccc2)oc1N1CCC(Cc2ccccc2)CC1 | 14 | 13 | 4 | 15 | -8 | -2 | x | x
CC(=O)Nc1cccc(OCc2c(F)cccc2Cl)c1 | -13 | 3 | -14 | 32 | -13 | -6 | x | x
O=C(CSCCN1C(=O)c2ccccc2C1=O)Nc1ccc2ccccc2c1 | -22 | 7 | 3 | 81* | -3 | -16 | 51 | -2
Cc1cc(C)cc(N(CCC#N)C(=O)CSC2=Nc3ccccc3C3CC=NN23)c1 (stereo unspecified) | -19 | 5 | -9 | 33 | -22 | -14 | x | x
O=C(c1ccc([N+](=O)[O-])o1)N1CCOCC1 | -8 | 8 | 0 | 76 | -25 | 4 | x | x
CN(C)CCO/N=C(\c1ccc(Br)cc1)c1cccnc1 | -17 | x | x | 8 | -18 | x | x | x
COC(=O)C1=NN(c2ccccc2)C2(S1)S/C(=C\c1ccccc1)C(=O)N2c1ccccc1 (stereo unspecified) | -22 | 12 | 0 | 18 | -29 | 11 | x | x
O=C(CNC(=O)c1cccs1)NCC(=O)OCC(=O)c1ccc([N+](=O)[O-])cc1 | -5 | 4 | -14 | 103* | -3 | 35 | 36 | 43*
O=C(O)CNC(=O)CCN1C(=O)c2ccccc2C1=O | -5 | 7 | -4 | 6 | 7 | 13 | x | x
CCN1CCCC1CNC(=O)C1CCCN(S(=O)(=O)c2cccc3nsnc23)C1 (stereo unspecified) | 2 | x | 2 | 118* | -17 | -7 | 39 | 62*
COc1c(C)cc(C(=O)C2CCCN(C(=O)c3cccc(F)c3)C2)cc1C (stereo unspecified) | -3 | 2 | -17 | 106* | 9 | -42 | 88* | 0
CCOC(=O)c1ccc(NC(=O)CSC2=NN3CCCC(=O)N=C3S2)cc1 | -5 | x | -6 | -2 | -15 | x | x | x
Cc1nc(P(=O)(c2ccccc2)c2ccccc2)c(N2CCOCC2)o1 | -11 | 11 | 2 | 14 | -31 | 15 | x | x
Cn1c2ccc(F)cc2c2nc3ccccc3nc21 | -12 | x | -22 | 87* | 17 | x | 91* | -4
CCN1C(=O)/C(=C/N(C(C)=O)c2ccccc2)N(c2ccccc2)C1=S | -18 | 23 | -3 | 82* | -12 | -7 | 28 | 16
C=CCNC(=S)N/N=C(\C)c1cccnc1 | -2 | 7 | -16 | 104* | -20 | 2 | 13 | 2
COCCNC(=O)C(c1cccs1)N(Cc1cccs1)C(=O)Cn1nnc2ccccc21 (stereo unspecified) | -26 | 22 | 3 | 6 | -15 | 22 | x | x
SMILES | CHO parental Ca | PGE2 EP2 inh | GPR7 antagonist | OX1R antag-1 | OX1R antag-2 | EP2 modulator | OX1R HTRF confirm | CHO-K1 HTRF cnt
Oc1ccccc1/C=N/Nc1ccnc(SCc2ccccc2)n1 | -2 | 9 | 3 | 4 | -10 | 6 | x | x
O=C1C=C(N2CCCCC2)c2ccccc2C1=O | -9 | x | x | 84* | -19 | x | 66* | 110*
CCOC(=O)N1CCN(c2cc(C)c(C(C)=O)cc2F)CC1 | -24 | x | -15 | 9 | 1 | 21 | x | x
COc1ccc(C)cc1NC(=O)COC(=O)c1ccc(OCc2ccc(Cl)cc2Cl)c(OC)c1 | -18 | 4 | 12 | 7 | -8 | -6 | x | x
Cc1ccc2nc3ccc(N4CCN(C)CC4)nn3c(=O)c2c1 | -13 | x | -4 | 77* | -11 | -10 | 36 | 25*
COc1ccc(OC)c(Nc2nc(N)nc(-c3cc4ccccc4o3)n2)c1 | 16 | 17 | -3 | 80* | 12 | -23 | 34 | 12
CCSc1c(C(=O)NC)ccc2c1C(=O)c1ccccc1C2=O | -4 | 2 | 4 | 91* | -14 | -16 | 58* | 92*
COCCNC(=O)C(c1ccc(F)cc1)N(Cc1ccccc1)C(=O)CCC(=O)Nc1nccs1 (stereo unspecified) | -13 | x | 0 | 78* | 16 | x | 80* | 1
CCOC(=O)c1sc2nc(N3CCOCC3)c3c(c2c1N)CCN(C)C3 | x | 13 | -7 | x | x | 3 | x | x
O=C(O)C1CCC(CNCc2ccncc2)CC1 (stereo unspecified) | -3 | x | -7 | -6 | -11 | x | x | x
O=S(=O)(NCc1ccccn1)c1cccc2nsnc12 | -10 | 5 | -13 | 85* | -4 | 0 | 31 | 43*
O=C(OCC(=O)c1ccccc1)C1=NN(c2ccccc2)C(=O)CC1 | -7 | x | x | 6 | 25 | x | x | x
CC1CC(C)CN(C(=S)NC2CCCCC2)C1 (stereo unspecified) | -14 | 7 | 0 | 5 | -23 | 8 | x | x
COc1cccc(OCC(=O)Nc2ccncc2)c1 | -1 | x | 5 | 11 | 0 | x | x | x
CC(C)(C)OC(=O)N/N=C\c1ccc([N+](=O)[O-])s1 | -3 | 4 | -5 | 88* | -12 | -55 | 38 | 44*
OCC(Cc1ccccc1)Nc1c2ccccc2nc2ccccc12 (stereo unspecified) | -20 | 4 | -8 | 88* | 22 | -41 | 72* | 17*
O=c1c([N+](=O)[O-])cccn1Cc1ccccc1Cl | -8 | 10 | -1 | 79* | -8 | 4 | 45 | 27*
